# Test results from ChEMBL document CHEMBL1166015, “Design, synthesis, and docking of highly hypolipidemic agents: Schizosaccharomyces pombe as a new model for evaluating alpha-asarone-based HMG-CoA reductase inhibitors” (Bioorg Med Chem, 2010).
# pIC50: −log10 of the molar value.
# Target: T1, 3-hydroxy-3-methylglutaryl-coenzyme A reductase (Schizosaccharomyces pombe 972h-, UniProt Q10283)
# T1 sequence (Q10283 whole entry): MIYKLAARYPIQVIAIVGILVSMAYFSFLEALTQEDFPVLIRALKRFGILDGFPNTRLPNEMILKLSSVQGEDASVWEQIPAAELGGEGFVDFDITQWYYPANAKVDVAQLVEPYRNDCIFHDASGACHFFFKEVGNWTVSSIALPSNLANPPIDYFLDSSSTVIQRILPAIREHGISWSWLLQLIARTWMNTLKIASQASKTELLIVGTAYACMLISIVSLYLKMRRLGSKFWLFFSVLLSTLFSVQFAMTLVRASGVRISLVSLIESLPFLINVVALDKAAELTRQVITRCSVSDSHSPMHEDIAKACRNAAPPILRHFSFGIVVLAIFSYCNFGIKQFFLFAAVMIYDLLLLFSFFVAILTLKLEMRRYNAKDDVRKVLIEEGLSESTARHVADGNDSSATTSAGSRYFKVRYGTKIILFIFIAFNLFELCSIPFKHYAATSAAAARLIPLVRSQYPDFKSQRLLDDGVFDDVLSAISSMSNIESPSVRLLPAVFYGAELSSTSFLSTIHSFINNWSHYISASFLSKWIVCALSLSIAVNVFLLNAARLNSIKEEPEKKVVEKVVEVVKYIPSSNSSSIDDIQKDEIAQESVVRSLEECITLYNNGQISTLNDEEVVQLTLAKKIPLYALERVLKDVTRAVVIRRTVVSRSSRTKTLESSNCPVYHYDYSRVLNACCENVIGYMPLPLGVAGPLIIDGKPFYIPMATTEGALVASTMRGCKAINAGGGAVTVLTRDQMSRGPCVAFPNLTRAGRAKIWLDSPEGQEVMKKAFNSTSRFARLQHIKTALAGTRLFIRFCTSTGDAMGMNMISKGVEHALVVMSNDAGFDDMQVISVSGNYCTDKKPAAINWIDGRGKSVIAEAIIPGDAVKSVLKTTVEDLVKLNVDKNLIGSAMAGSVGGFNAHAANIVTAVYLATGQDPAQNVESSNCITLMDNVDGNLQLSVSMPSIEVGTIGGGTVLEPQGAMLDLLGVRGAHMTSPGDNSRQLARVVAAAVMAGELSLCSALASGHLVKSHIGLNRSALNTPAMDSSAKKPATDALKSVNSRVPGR
# Assay: Inhibition of Schizosaccharomyces pombe HMG-CoA reductase by spectrophotometry
# Details: not given; call rule not given here
# How it was run: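 Membrane HMGR partially purified from S. pombe 972 h (YPD, 28 °C, 48 h) via centrifugation, Triton X-100 solubilization, 65 °C heat step, ammonium sulfate and calcium phosphate gel. Enzyme activated 37 °C 30 min, pre-incubated with compound (DMSO stocks 1–5 mM) 30 min at 37 °C. Assay: 200 µg enzyme, 0.13 mM HMG-CoA, 50 mM Tris-HCl pH 7.5; started with 0.13 mM NADPH; A340 decrease over 2 min; triplicate; IC50 derived.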
row,IC50,SMILES
1,Not Active,CCOC(=O)COc1cccc(C(C)=O)c1

# Same assay, conditions: read-out: IC50
row,SMILES,pIC50
1,CCCCc1cc(OC)c(OC)cc1OC,3.66
2,CCc1ccc(OCC(=O)OC)cc1,2.88

# Results, then the compound that gave them:
row,pIC50,SMILES
1,4.04,COC(=O)COc1ccccc1C
2,4.15,C/C=C/c1cc(OC)c(OC)cc1Cl
3,4.02,CCC(C)(C)C(=O)O[C@H]1C[C@@H](C)C=C2C=C[C@H](C)[C@H](CC[C@@H]3C[C@@H](O)CC(=O)O3)[C@H]21 [SIMVASTATIN]
